The test system of data set [1] is Rattus norvegicus. Put plainly: Drug uptake in Sprague-Dawley rat assessed as radioactivity in lipid fraction at 4.6 to 23 mmol/kg, ip measured at 1 to 6 hrs by scintillation counting. It counts as ADME, organism-based. The following applies: in vivo. The gist of the method: (§1)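 Male Sprague-Dawley rats, 100-120 g, fasted overnight. [1-14C]Halothane in olive oil (50 µCi/kg) given ip at 4.6, 11.5 or 23.0 mmol/kg. Rats killed at 0.5-24 h. Lipid fraction isolated from 1 g liver by the Folch method; DNA fraction by the Irving-Veazey method; proteins handled as for binding. Radioactivity counted by liquid scintillation. Means of six rats.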

In data set [2] the test system is Rattus norvegicus. The data set can be described thus: Toxicity in Sprague-Dawley rat assessed as liver necrosis at 4.6 mmol/kg, ip measured after 0.5 to 24 hrs by histopathological/light microscopy analysis (reference value: 0%). It is filed as organism-based. The following applies: in vivo. In a few lines:
(§2)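 Normal or phenobarbital-pretreated male Sprague-Dawley rats dosed ip with [14C]halothane in olive oil; controls received the vehicle. Rats killed by cervical dislocation 0.5-24 h after dosing. Liver slices fixed in 10% buffered formalin (pH 7.0) and paraffin-embedded. 6-µm sections stained with H&E and read by light microscopy. Necrosis graded on a 0-4+ scale. Six rats per time point.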

In data set [3] the test system is Rattus norvegicus. Put plainly: Toxicity in phenobarbital pretreated Sprague-Dawley rat assessed as liver necrosis at 4.6 mmol/kg, ip measured after 0.5 to 24 hrs. It is filed as organism-based. The following applies: in vivo. The gist of the method:
as §2

The subject of data set [4] is Rattus norvegicus. Put plainly: Toxicity in phenobarbital pretreated Sprague-Dawley rat assessed as liver necrosis at 4.6 mmol/kg, ip measured after 0.5 to 24 hrs by histopathological/light microscopy analysis (reference value: 0%). It is filed as organism-based. The following applies: in vivo. In a few lines: as §2
For data set [5], the system named is Rattus norvegicus. The data set can be described thus: Toxicity in phenobarbital pretreated Sprague-Dawley rat assessed as liver necrosis at 23 mmol/kg, ip measured after 24 hrs. It is filed as organism-based. The settings on record: in vivo.
For data set [6], the system named is Rattus norvegicus. Put plainly: Toxicity in Sprague-Dawley rat assessed as liver necrosis at 23 mmol/kg, ip measured after 0.5 to 24 hrs by histopathological/light microscopy analysis (reference value: 0%). It is filed as organism-based. The following applies: in vivo. The gist of the method: as §2
Data set [7] deals with Rattus norvegicus. The data set can be described thus: Anesthetic activity in Sprague-Dawley rat assessed as duration of anesthesia at 11.5 mmol/kg, ip. It counts as functional. The gist of the method: (§3)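 Male Sprague-Dawley rats, 100-120 g, fasted overnight before dosing, fed afterwards. Single ip dose of [1-14C]halothane in olive oil (diluted with unlabeled halothane; 50 µCi 14C/kg). Duration of anesthesia recorded in normal and phenobarbital-pretreated rats. Pretreatment was phenobarbital sodium 80 mg/kg ip in water for 3 days, with use on day 4. Six rats per group.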

Data set [8] concerns Rattus norvegicus. Put plainly: Toxicity in phenobarbital pretreated Sprague-Dawley rat assessed as multiple, discrete foci of liver parenchymal cell necrosis at 23 mmol/kg, ip measured after 0.5 to 24 hrs by histopathological/light microscopy analysis (reference value: 0%). It is filed as organism-based. The following applies: in vivo. The gist of the method:
as §2

In data set [9] the test system is Rattus norvegicus. The data set can be described thus: Anesthetic activity in Sprague-Dawley rat assessed as duration of anesthesia at 23 mmol/kg, ip. It counts as functional. The gist of the method:
as §3

In data set [10] the test system is Rattus norvegicus. Put plainly: Toxicity in Sprague-Dawley rat assessed as mortality at 11.5 mmol/kg, ip measured up to 24 hrs. It counts as organism-based. The following applies: in vivo. The gist of the method:
(§4)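 Male Sprague-Dawley rats, 100-120 g, fasted overnight before dosing and fed afterwards. Some received phenobarbital sodium 80 mg/kg ip in water for 3 days and were used on day 4. [1-14C]halothane in olive oil, 50 µCi/kg, was given ip. Mortality was recorded over the sacrifice schedule of 0.5-24 h, with six rats per time point. Vehicle controls received olive oil.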

Data set [11] concerns Rattus norvegicus. Put plainly: Drug uptake in Sprague-Dawley rat assessed as radioactivity in lipid fraction at 4.6 to 23 mmol/kg, ip measured at 6 to 8 hrs by scintillation counting. It counts as ADME, organism-based. The following applies: in vivo. The gist of the method: as §1
For data set [12], the system named is Rattus norvegicus. Put plainly: Toxicity in Sprague-Dawley rat assessed as liver necrosis at 4.6 mmol/kg, ip measured after 0.5 to 24 hrs. It is filed as organism-based. The following applies: in vivo. In a few lines: as §2
Data set [13] has as its system Rattus norvegicus. Put plainly: Toxicity in Sprague-Dawley rat assessed as serum glutamic pyruvic transaminase level in blood at 4.6 mmol/kg, ip measured after 0.5 to 24 hrs (reference value: 14 +/- 2 IU/L). It is filed as organism-based. The settings on record: in vivo.
Data set [14] relates to Rattus norvegicus. Put plainly: Drug uptake in Sprague-Dawley rat assessed as radioactivity in liver protein at 4.6 to 23 mmol/kg, ip measured up to 24 hrs by scintillation counting. It is filed as ADME, organism-based. The following applies: in vivo. In a few lines:
as §1

For data set [15], the system named is Rattus norvegicus. The data set can be described thus: Toxicity in phenobarbital pretreated Sprague-Dawley rat assessed as serum glutamic pyruvic transaminase level in blood at 11.5 mmol/kg, ip measured after 0.5 to 24 hrs (reference value: 15 +/- 2 IU/L). It is filed as organism-based. The following applies: in vivo.
The subject of data set [16] is Liver. Put plainly: Protein binding in Sprague-Dawley rat liver protein at 4.6 to 23 mmol/kg, ip measured per mg of protein up to 24 hrs by scintillation counting. It is filed as ADME, organism-based. The settings on record: in vivo. The gist of the method: (§5)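 Male Sprague-Dawley rats, normal or phenobarbital-pretreated (80 mg/kg ip, 3 days), received ip [1-14C]halothane in olive oil (50 µCi/kg). Liver homogenized 1 g/3 ml water at 0 °C. Protein precipitate washed ten times with hot (60 °C) methanol-ether 3:1, then digested in 1 N NaOH and counted. Protein measured by Lowry against BSA. Result expressed as nmol halothane equivalents per mg protein. Blank from [14C]halothane added to control homogenate was subtracted. Six rats.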

In data set [17] the test system is Rattus norvegicus. Put plainly: Drug uptake in Sprague-Dawley rat assessed as radioactivity in DNA fraction at 4.6 to 23 mmol/kg, ip measured up to 24 hrs by scintillation counting. It is filed as ADME, organism-based. The settings on record: in vivo. In a few lines:
as §1

For data set [18], the system named is Rattus norvegicus. Put plainly: Toxicity in Sprague-Dawley rat assessed as liver necrosis at 11.5 mmol/kg, ip measured after 0.5 to 24 hrs by histopathological/light microscopy analysis (reference value: 0%). It counts as organism-based. The following applies: in vivo. The gist of the method: as §2
The test system of data set [19] is Rattus norvegicus. The data set can be described thus: Toxicity in phenobarbital pretreated Sprague-Dawley rat assessed as serum glutamic pyruvic transaminase level in blood at 4.6 mmol/kg, ip measured after 0.5 to 24 hrs (reference value: 15 +/- 2 IU/L). It is filed as organism-based. The settings on record: in vivo.
Data set [20] relates to Rattus norvegicus. Put plainly: Toxicity in Sprague-Dawley rat assessed as serum glutamic pyruvic transaminase level in blood at 11.5 mmol/kg, ip measured after 0.5 to 24 hrs (reference value: 14 +/- 2 IU/L). It counts as organism-based. The settings on record: in vivo.
Data set [21] deals with Rattus norvegicus. Put plainly: Toxicity in Sprague-Dawley rat assessed as mortality at 23 mmol/kg, ip measured up to 24 hrs. It is filed as organism-based. The following applies: in vivo. In a few lines: as §4
Data set [22] relates to Rattus norvegicus. Put plainly: Toxicity in phenobarbital pretreated Sprague-Dawley rat assessed as mortality at 11.5 mmol/kg, ip measured up to 24 hrs. It counts as organism-based. The following applies: in vivo. The gist of the method: as §4
In data set [23] the test system is Liver. Put plainly: Protein binding in phenobarbital pretreated Sprague-Dawley rat liver protein at 4.6 to 23 mmol/kg, ip measured per mg of protein up to 24 hrs by scintillation counting. It counts as ADME, organism-based. The following applies: in vivo. In a few lines:
as §5

The test system of data set [24] is Rattus norvegicus. Put plainly: Toxicity in phenobarbital pretreated Sprague-Dawley rat assessed as serum glutamic pyruvic transaminase level in blood at 23 mmol/kg, ip measured after 0.5 to 24 hrs (reference value: 15 +/- 2 IU/L). It is filed as organism-based. The following applies: in vivo.
The subject of data set [25] is Rattus norvegicus. Put plainly: Toxicity in phenobarbital pretreated Sprague-Dawley rat assessed as liver necrosis at 11.5 mmol/kg, ip measured after 24 hrs. It is filed as organism-based. The following applies: in vivo.
For data set [26], the system named is Rattus norvegicus. Put plainly: Toxicity in Sprague-Dawley rat assessed as mortality at 4.6 mmol/kg, ip measured up to 24 hrs. The settings on record: in vivo. It is filed as organism-based. In a few lines:
as §4

The subject of data set [27] is Rattus norvegicus. Put plainly: Toxicity in phenobarbital pretreated Sprague-Dawley rat assessed as mortality at 23 mmol/kg, ip measured up to 24 hrs. It is filed as organism-based. The settings on record: in vivo. In a few lines:
as §4

The test system of data set [28] is Rattus norvegicus. Put plainly: Toxicity in Sprague-Dawley rat assessed as liver necrosis at 23 mmol/kg, ip measured after 4 to 24 hrs. It is filed as organism-based. The following applies: in vivo. In a few lines: as §2
For data set [29], the system named is Rattus norvegicus. Put plainly: Toxicity in phenobarbital pretreated Sprague-Dawley rat assessed as multiple, discrete foci of liver parenchymal cell necrosis at 11.5 mmol/kg, ip measured after 0.5 to 24 hrs by histopathological/light microscopy analysis (reference value: 0%). The following applies: in vivo. It is filed as organism-based. The gist of the method:
as §2

For data set [30], the system named is Rattus norvegicus. The data set can be described thus: Toxicity in Sprague-Dawley rat assessed as serum glutamic pyruvic transaminase level in blood at 23 mmol/kg, ip measured after 0.5 to 24 hrs (reference value: 14 +/- 2 IU/L). It is filed as organism-based. The following applies: in vivo.
Data set [31] has as its system Rattus norvegicus. Put plainly: Toxicity in Sprague-Dawley rat assessed as liver necrosis at 11.5 mmol/kg, ip measured after 4 to 24 hrs. It is filed as organism-based. The settings on record: in vivo. The gist of the method: as §2
Data set [32] relates to Rattus norvegicus. The data set can be described thus: Toxicity in phenobarbital pretreated Sprague-Dawley rat assessed as mortality at 4.6 mmol/kg, ip measured up to 24 hrs. It counts as organism-based. The settings on record: in vivo. The gist of the method: as §4
The subject of data set [33] is Rattus norvegicus. The data set can be described thus: Anesthetic activity in Sprague-Dawley rat assessed as duration of anesthesia at 4.6 mmol/kg, ip. It is filed as functional, organism-based. The settings on record: tested as the 14C-labelled form. The gist of the method: as §3

The source made the active and inactive calls. The rule behind the calls is not given here.

For the molecule `F[14C](F)(F)C(Cl)Br` (stereo not drawn), the Drug uptake entry with Rattus norvegicus [1] is “Active”; in the data set on Rattus norvegicus [11] it was “Not Active”; in the data set with Rattus norvegicus [14], “Active”; in the data set with Rattus norvegicus [17], “Not Active”. Besides, the Activity was 0% with Rattus norvegicus [2]; “Non-toxic” in the data set on Rattus norvegicus [3]; 0% with Rattus norvegicus [4]; “Toxic” in the data set with Rattus norvegicus [5]; 0% with Rattus norvegicus [6]; 6% in the data set with Rattus norvegicus [8]. In addition, the Activity entry with Rattus norvegicus [10] is “Non-toxic”; in the data set on Rattus norvegicus [12], “Non-toxic”; in the data set with Rattus norvegicus [13], 16 IU/L; in the data set on Rattus norvegicus [15], 37 IU/L; in the data set with Rattus norvegicus [18] it was 0%; in the data set on Rattus norvegicus [19] it was 19 IU/L. In addition, the Activity is 18 IU/L with Rattus norvegicus [20]; “Non-toxic” in the data set with Rattus norvegicus [21]; “Non-toxic” in the data set with Rattus norvegicus [22]; 58 IU/L in the data set with Rattus norvegicus [24]; “Toxic” in the data set with Rattus norvegicus [25]; “Non-toxic” with Rattus norvegicus [26]. The Activity result in the data set with Rattus norvegicus [27] was “Non-toxic”; with Rattus norvegicus [28], “Non-toxic”; with Rattus norvegicus [29], under 6%; in the data set on Rattus norvegicus [30], 18 IU/L; with Rattus norvegicus [31], “Non-toxic”; with Rattus norvegicus [32] it was “Non-toxic”. The Time in the data set with Rattus norvegicus [7] was determined as 1.92 h; in the data set with Rattus norvegicus [9] it was 3.75 h. Also, the PB was 0.8 nmol/mg in the data set on Liver [16] and over 2 nmol/mg with Liver [23].
As to `FC(F)(F)C(Cl)Br` (stereo not drawn), the outcome in the data set on Rattus norvegicus [33] was inactive.

These data come from ChEMBL document CHEMBL3244084, “A study of the mechanism of halothane-induced liver necrosis. Role of covalent binding of halothane metabolites to liver proteins in the rat” (J Med Chem, 1977).
